Data as given in PubChem BioAssay AID504383 (The Scripps Research Institute Molecular Screening Center, 2011).
Screen size: about 2,500 compounds; about 1,200 (48%) were called active.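 How the source made its calls: active means mean activation above the low control average plus 3 SD, as set in the primary screen (cut at about 12% in these data); inactive means the rest.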 So high a share suggests a set chosen from earlier hits. This is one part of the list.

The compounds below were run against Troponin I, cardiac muscle (Homo sapiens) + Troponin T, cardiac muscle (Homo sapiens) + Troponin C, slow skeletal and cardiac muscles (Homo sapiens) (UniProt P19429+P45379+P63316) (assay: cardiac RTF calcium sensitivity activators, confirmation, biochemical, IANBD-TnC fluorescence, triplicate (AID 504383;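 further: 0% = DMSO at 0.472 mM calcium and 100% = DMSO at 2.9 mM calcium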)). Conditions: IANBD-labeled cardiac RTF, Ca2+ sensitivity fluorescence; at 7.2 µM; active compounds read high; scaled from EC20 to saturating calcium; tested at EC20 calcium, 0.472 mM.
Outline: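 Assay system: labelled regulated thin filaments / Timing: 15 min at 25 °C / Detection: fluorescence intensity of labelled filaments / Measure: fluorescence gain scaled between EC20 and EC100 calcium controls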

activation, active:
COc1cccc(C2CC(c3ccccc3)n3ncnc3N2)c1 (stereo unspecified) 19.8%
O=[N+]([O-])c1ccc(/C=C/C2=NN(c3ccccc3)C(c3ccco3)C2)cc1 (stereo unspecified) 31.7%
CCCCC1=CC2=C(c3ccco3)C(=O)C(C)(OC(=O)c3ccc(OC)cc3)C(=O)C2=CN1CCc1ccccn1 (stereo unspecified) 25.8%
O=C(COc1ccccc1F)NC1CC1 66.3%
C[C@H](CO)N1C[C@H](C)[C@@H](CN(C)Cc2ccncc2)Oc2c(NC(=O)c3ccncc3)cccc2C1=O 16.5%
S=C1NC2=C(CCCC2=C2SCCCS2)C(c2ccccc2)N1 (stereo unspecified) 23.6%
O=C(c1ccccc1)[C@@H]1[C@@H]2C(=O)N(c3ccc(F)cc3)C(=O)[C@@H]2C2CCCN21 (stereo partly specified) 22.7%
CCCN1CCc2c(sc(NC(=S)NC(=O)c3ccccc3)c2C#N)C1 270%
Cc1ccc(CSc2nnc(SCC(=O)N/N=C/c3ccccc3OCC(=O)O)s2)cc1 15.5%
Fc1ccc(-c2nnc(-c3ccc(Cl)cc3Cl)o2)cc1 54%
Cc1ccc(C)c(NC(=O)COC(=O)Cc2ccsc2)c1 12.3%
COC(=O)c1sc(N2C(=O)C(O)=C(C(=O)c3ccc(C)o3)C2c2ccc(F)cc2)nc1C (stereo unspecified) 35%
Cc1ccc(-c2nc(C)sc2CC(=O)O)cc1 28.5%
CN1CCN(c2ccc(-c3cccc(NC(=O)COc4ccccc4)c3)nn2)CC1 25%
CCCNC(=O)Cn1c(=O)/c(=C\c2ccc(-c3ccc([N+](=O)[O-])cc3)o2)s/c1=C\C(=O)C(C)(C)C 28.6%
O=C(Nc1cccc(Cl)c1)c1cc(S(=O)(=O)NCCc2ccc(Cl)cc2)ccc1F 13.9%
COc1ccc(C2C(C(=O)c3ccccc3)N3c4ccccc4C=CC3C2[N+](=O)[O-])cc1 (stereo unspecified) 47.8%
CN(C)c1ccc(/C=C2\SC(N3CCCCC3)=NC2=O)cc1 1160%
N=c1oc2c3c4c(cc2cc1C(=O)Nc1ccccc1)CCCN4CCC3 88.7%
CCOc1ccc(C2CC(c3c(O)c4ccccc4oc3=O)=NN2c2ccccc2)cc1OC (stereo unspecified) 22.3%
CN(C)c1ccc(C2C=C(c3ccc(Cl)cc3OC(F)F)Nc3ncnn32)cc1 (stereo unspecified) 80%
N#C/C(=C/c1ccc(N2CCCCC2)o1)C(=O)Nc1ccc2ccccc2c1 171%
COc1cc(/C=C(\C#N)c2nc3ccccc3s2)ccc1OCC(=O)Nc1ccccc1 92.9%
CCOc1ccc(-c2nc3scc(-c4cccs4)c3c(=O)[nH]2)cc1 54.4%
CC1=CC=CN2CC(O)CN=C12 (stereo unspecified) 25.4%

activation, inactive:
COC(=O)c1ccc(OC)c(OC2CCCC2)c1 6.45%
N#C/C(=C\c1ccc(Sc2ccc(Cl)cc2)o1)c1nc2ccccc2[nH]1 7.23%
COc1ccc(/C=C/C=C2\N=C(SC)SC2=O)cc1 6.95%
Cn1nc(C(F)(F)F)c(-c2ccc(Br)cc2)c1NC(=O)c1ccco1 6.3%
COC(=O)C1C2CC3c4[nH]c5cc(OC)ccc5c4CCN3CC2CC(OC(=O)CC(C)=O)C1OC (stereo unspecified) 7.14%
COc1ccc(C(=O)c2sc3nc(C)cc(-c4cccs4)c3c2N)cc1OC 4.99%
CCOC(=O)/C(=N\Nc1ccc(C(C)=O)cc1)c1csc(Nc2ccccc2)n1 11.1%
COc1ccc(C2c3ccc(O)cc3Oc3ncn(Cc4ccccc4)c(=N)c32)cc1OC (stereo unspecified) 2.66%
CCCCCCc1cc2cc(-c3nnc(-c4ccccc4)o3)c(=O)oc2cc1O 4.49%
CN(C)/C=C/C(=O)c1ccc(Br)s1 10.5%
Cc1ccc(-n2c(C)n[nH]c2=S)cc1 6.67%
O=C1c2ccccc2-c2onc3ccc(Oc4ccccc4)c1c23 7.69%
COc1ccc(NC(=O)CS(=O)(=O)c2cccc(Cl)c2)cc1 6.14%
CC(=O)Nc1ccccc1C(=O)C(=O)Nc1ccc(F)c(Cl)c1 7.61%
O=C(NC1CCCCC1)c1cccc2c1C(=O)c1ccc(N3CCC(Cc4ccccc4)CC3)cc1S2(=O)=O 5.3%
CCOC(=O)c1cc2c(=O)n3ccccc3nc2n(CCOC)c1=NC(=O)c1c(-c2c(F)cccc2Cl)noc1C 8.32%
O=c1oc2c3c4c(cc2c(C(F)(F)F)c1CCN1CCOCC1)CCCN4CCC3 4.32%
C[C@H](CO)N1C[C@H](C)[C@@H](CN(C)Cc2ccncc2)Oc2c(NS(=O)(=O)c3ccc(F)cc3)cccc2C1=O 10.3%
CC(=O)c1sc2nc(-c3cccs3)cc(C(F)(F)F)c2c1N -0.48%
CC(=O)N1CCCc2cc(S(=O)(=O)N3CCCC(C(=O)Nc4cccc(C)c4)C3)ccc21 (stereo unspecified) 8.68%
COc1cc([N+](=O)[O-])ccc1NC(=O)COC(=O)c1n[nH]c2ccccc12 6.72%
O=C(N/N=C/c1ccc([N+](=O)[O-])cc1)c1cc(-c2ccc3c(c2)OCO3)n[nH]1 0.5%
CC(C)C[C@@H](CN=[N+]=[N-])N1CCN(C)CCC1=O -0.6%
COc1cc(OC)c(OC)cc1/C=C1/Cc2ccccc2C1=O 8.78%
O=C(Nc1cnn(Cc2c(Cl)cccc2Cl)c1)C(c1ccccc1)c1ccccc1 4.3%
O=c1c(-c2ccc(O)cc2O)coc2cc(O)cc(O)c12 8.85%
CCN1/C(=C2\SC(=S)N(Cc3ccccc3)C2=O)Sc2ccccc21 -1.47%
CCNC(=O)/C(C#N)=C/c1c(N2CCN(Cc3ccc4c(c3)OCO4)CC2)nc2c(C)cccn2c1=O 9.67%
CCN(CC)S(=O)(=O)c1ccc2c(c1)nc(CCC(=O)Nc1ccc3c(c1)OCO3)n2C 8.98%
O=C(COC(=O)/C=C/c1ccccc1[N+](=O)[O-])NNC(=O)c1ccc(F)cc1 9.23%
Cc1ccc(-c2nc(NC(=O)CSc3cc(C)c4ccccc4n3)ns2)cc1 4.39%
Cc1[nH]c(=S)c(C#N)c(C)c1CCC#N 8.9%
CCC(=O)Nc1ccc(NC(=S)NC(=O)c2oc3ccccc3c2C)cc1 1.23%
O=C(NCc1ccco1)C1CC(c2c(Cl)cccc2Cl)=NO1 (stereo unspecified) 0.26%
C[n+]1cc(C(=O)N2CCCCC2)ccc1/C=C/c1c[nH]c2ccccc12 8.02%
CN1Cc2c(N)cccc2C(c2ccccc2)C1 (stereo unspecified) -1.03%
